# A selection: hits, their analogues and other compounds. The true share with any hit is near 2.1%.
# bovine MsrA act: bovine MsrA enzyme activators, primary screen, biochemical, absorbance, HTS; Methionine sulfoxide reductase A (Bos taurus); purified bovine MsrA, absorbance read-out; activation, % at 10.6 µM; actives 0.3% (n = 360,000); AID 602163, 2012; in the data active = activation above about 7.5%;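 note: 0% = vehicle and 100% = reference activator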
# VIM-2 inhibitor: VIM-2 metallo-beta-lactamase inhibitors, primary screen, biochemical, epi-absorbance readout, Pseudomonas aeruginosa enzyme; purified VIM-2, nitrocefin hydrolysis, epi-absorbance fluorescence; inhibition, % at 5.6 µM; actives 0.89% (n = 290,000);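 active = inhibition above the mean of all tested compounds plus 3 SD, cutoff set per screening run, cut at about 7.5% in these data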;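 note: red hydrolysis product quenches plate fluorescence so inhibitors raise well fluorescence; 0% = enzyme with DMSO and 100% = DMSO without enzyme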
# PKA-R2B act: activators of PKA-R2B holoenzyme, primary screen, biochemical, fluorescence polarization, Cy5-IP20, human; PKA-R2B holoenzyme dissociation; R2B truncated from residue 108, S112A mutant; 0% DMSO only, 100% 113 µM cGMP; cAMP-dependent protein kinase catalytic subunit beta (Homo sapiens) + cAMP-dependent …; actives 0.079% (n = 340,000); activation, % at 11.4 µM;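 active = activation above a cutoff set at the mean over all compounds plus 3 SD, cut at about 18% in these data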;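 note: higher means more holoenzyme dissociation and a rise in polarization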
# Target sequence (P31323 whole entry, looked up, other chains not shown, the tested form may be a part): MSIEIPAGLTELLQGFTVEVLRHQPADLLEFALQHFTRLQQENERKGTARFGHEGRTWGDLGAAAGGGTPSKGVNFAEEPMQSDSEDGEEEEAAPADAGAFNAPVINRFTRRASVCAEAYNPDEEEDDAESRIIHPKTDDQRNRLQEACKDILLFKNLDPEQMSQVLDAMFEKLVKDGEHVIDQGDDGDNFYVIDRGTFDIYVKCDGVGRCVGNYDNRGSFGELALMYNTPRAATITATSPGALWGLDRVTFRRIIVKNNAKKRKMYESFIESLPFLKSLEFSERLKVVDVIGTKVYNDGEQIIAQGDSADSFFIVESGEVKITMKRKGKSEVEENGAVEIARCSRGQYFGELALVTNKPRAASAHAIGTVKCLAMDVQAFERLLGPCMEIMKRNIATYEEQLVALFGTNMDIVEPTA
# MsrA inhibitor: bovine MsrA enzyme inhibitors, primary screen, biochemical, absorbance, HTS; Methionine sulfoxide reductase A (Bos taurus); purified bovine MsrA, absorbance read-out; inhibition, % at 15.5 µM; actives 0.75% (n = 360,000); AID 651718, 2012; in the data active = inhibition above about 4.5%;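 note: 0% = vehicle wells with enzyme and 100% = reference inhibitor wells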
# PKA-R1A activ: activators of PKA-R1A holoenzyme, primary screen, biochemical, fluorescence polarization, Cy5-IP20, bovine R1A, mouse PKAc. cAMP-dependent protein kinase type I-alpha regulatory subunit (Bos taurus) + …. PKA-R1A dissociation; scaled: DMSO 0%, 113 µM cGMP 100%. activation, % at 11.4 µM. actives 0.083% (n = 340,000);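 active = percent activation above the mean of all tested compounds plus 3 SD, cut at about 19% in these data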;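 note: higher means more PKAc released from R1A so a rise in polarization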
# IMP-1 inh-1: IMP-1 metallo-beta-lactamase inhibitors, primary screen, biochemical, epi-absorbance readout, Pseudomonas aeruginosa enzyme; purified IMP-1, nitrocefin hydrolysis, epi-absorbance fluorescence; metallo-beta-lactamase IMP-1 (Pseudomonas aeruginosa); inhibition, % at 5.6 µM; actives 0.45% (n = 290,000);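 active = inhibition above the mean plus 3 SD of all compounds in the same screening run, cut at about 4.5% in these data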;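 note: 0% = IMP-1 with DMSO and 100% = DMSO wells lacking enzyme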
#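 assay system = purified recombinant IMP-1 metallo-beta-lactamase enzyme | schedule = 15 min preincubation plus 25 min reaction at 25 °C | signal = Epi-absorbance fluorescence, 480 nm excitation, 530 nm emission | read-out basis = percent inhibition from optical density relative to buffer-blank wells | controls = IMP-1 with DMSO as 0%, enzyme-free DMSO as 100%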
# IMP-1 inh-2: IMP-1 metallo-beta-lactamase inhibitors, confirmation, selectivity assay for selective VIM-2 inhibitor project, biochemical, epi-absorbance readout, triplicate; shares compounds with VIM-2 inhibitor; purified IMP-1, nitrocefin hydrolysis, epi-absorbance fluorescence; inhibition, % at 5.6 µM; 1,300 tested, under 10 active; call rule not given here;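 note: 0% = enzyme with vehicle and 100% = vehicle without enzyme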
# VIM-2 FRET inh: VIM-2 inhibitors in FRET format, confirmation, artefact control for selective VIM-2 inhibitor project, biochemical, epi-absorbance artifact exclusion; shares compounds with VIM-2 inhibitor; purified VIM-2, CCF2 FRET substrate hydrolysis; inhibition, % at 5.6 µM; actives 23% (n = 1,300); AID 1857, 2009;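 active = inhibition above the mean of all tested compounds plus 3 SD, cut at about 19% in these data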;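 note: 0% = VIM-2 plus DMSO and 100% = no enzyme wells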
# TEM-1 counter: TEM-1 serine beta-lactamase inhibitors, counter-screen for VIM-2 inhibitor project, biochemical, epi-absorbance, HTS | shares compounds with VIM-2 inhibitor | Purified TEM-1, nitrocefin hydrolysis, epi-absorbance fluorescence | inhibition, % at 5.6 µM | actives 3% (n = 1,300) | AID 1866, 2009;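 active = inhibition above that campaign's mean inhibition plus 3 SD, cut at about 0.46% in these data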;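 note: 0% = TEM-1 with DMSO and 100% = TEM-1 with 100 µM potassium clavulanate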
# Target sequence (P62593 whole entry, looked up): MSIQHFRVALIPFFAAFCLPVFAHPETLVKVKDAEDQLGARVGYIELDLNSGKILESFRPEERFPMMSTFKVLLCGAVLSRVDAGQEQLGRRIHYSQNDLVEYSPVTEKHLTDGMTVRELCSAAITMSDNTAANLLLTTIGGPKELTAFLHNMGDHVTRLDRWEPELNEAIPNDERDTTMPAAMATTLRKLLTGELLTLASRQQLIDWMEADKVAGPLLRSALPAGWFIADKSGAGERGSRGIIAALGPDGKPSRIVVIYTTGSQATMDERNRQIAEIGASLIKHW
# VIM-2 confirm 2: VIM-2 metallo-beta-lactamase inhibitors, confirmation, biochemical, epi-absorbance, hits shared with IMP-1 screen | shares compounds with VIM-2 inhibitor | purified VIM-2, nitrocefin hydrolysis | inhibition, % at 5.6 µM | actives 96% (n = 1,300) | AID 2187, 2009;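 active = inhibition of the VIM-2 beta-lactamase enzyme above about 11% from the earlier first-round screen, limit read from the data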;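 note: 0% = VIM-2 with DMSO and 100% = buffer wells without enzyme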
# An asterisk follows results filed as active; nt = no result given.
SMILES,bovine MsrA act,VIM-2 inhibitor,PKA-R2B act,MsrA inhibitor,PKA-R1A activ,IMP-1 inh-1,IMP-1 inh-2,VIM-2 FRET inh,TEM-1 counter,VIM-2 confirm 2
COc1cc(CCN=Cc2cccc(OC)c2O)c([N+](=O)[O-])cc1OC,nt,nt,nt,1,nt,nt,nt,nt,nt,nt
CCN1CCN(c2cc3c(nn2)Oc2ccccc2N3C)CC1,-2,13*,1,2,2,-4,-3,11,-8,25*
C=CCN1C[C@H](COC(=O)c2cccc(OC)c2)Oc2cccc(F)c2S1(=O)=O,nt,nt,nt,2,nt,nt,nt,nt,nt,nt
COc1cccc(CNc2nc3cc(-c4ccccc4C)sc3c(=O)n2C)c1OC,-1,nt,nt,-1,nt,nt,nt,nt,nt,nt
COC(=O)c1c(C(=O)OC)c2oc3ccccc3n2c1Cl,-8,14*,-7,1,2,-3,-2,2,-5,18*
CCCn1c(=N)c(C#N)cc2c(=O)n3ccccc3nc21,-4,1,-6,2,-9,-2,nt,nt,nt,nt
CC(=O)c1c(Cl)nc2cccc3c2c1-c1ccccc1C3=O,-5,20*,-16,0,-10,-2,-1,0,0,31*
O=C(O)C(c1ccccc1)N1C(=O)c2cccc3cccc(c23)C1=O (stereo unspecified),-1,20*,2,2,-8,4,3,39*,-7,27*
CCc1nc2cc(C)nn2c2nc3ccccc3n12,0,16*,-6,-1,-8,0,-3,4,-5,26*
NC1=C(c2ccc([N+](=O)[O-])cc2)C(=O)CO1,-7,-2,-17,4,-9,-3,nt,nt,nt,nt
CCN1CCN(C(=O)CSc2nc3c(c(=O)n(C)c(=O)n3C)n2C)CC1,1,76*,-9,1,-13,-1,-2,2,-4,85*
CCOC(=O)C1=CCN(S(=O)(=O)c2ccccc2C)C1c1ccc(Cl)c(Cl)c1 (stereo unspecified),-1,nt,nt,0,nt,nt,nt,nt,nt,nt
CSc1nnc2c3cc(F)ccc3n(C)c2n1,-3,14*,2,-1,-1,-3,-2,0,-4,24*
O=[N+]([O-])c1ccccc1Nc1nc(-c2cccnc2)cs1,-1,16*,7,1,-4,-4,-3,-3,-10,27*
CCCN1CCN(CCCNC(=O)c2cc3c(=O)n(C)c4ccccc4c3n2C)CC1,2,16*,-1,1,10,-5,-3,4,-5,30*
COC(=O)N=Nc1c(O)n(Cc2ccccc2)c2ccccc12,1,-3,-6,2,-8,-4,nt,nt,nt,nt
COc1cc(CNCCNCC(C)O)ccc1OCc1ccc(Cl)nc1 (stereo unspecified),-2,39*,-10,1,-1,-3,-4,-2,-4,32*
CCOc1cc(/C=N/n2cnnc2)ccc1OC(=O)c1cccc([N+](=O)[O-])c1,0,13*,-9,2,-10,1,-4,-1,-4,14*
Cn1c2ccccc2c(=O)c2ccc(F)cc21,-5,13*,-5,-1,-1,-4,-2,-22,-10,24*
Cc1c(Br)cc(C(=O)OC2CCN(C)CC2)c(C)c1C,-2,13*,4,-1,-9,0,-1,2,-5,17*
COc1cccc2oc3ccc(C#CC4(N)CCCCC4)cc3c(=O)c12,-1,15*,-1,0,9,-1,-3,-2,-6,20*
Cc1ccc(-c2n[nH]c(=S)n2Cc2ccccc2)cc1,-1,12*,8,1,4,0,-3,29*,-10,16*
Cc1ccc(CNC(=O)CN(C)S(=O)(=O)c2ccc(F)cc2)cc1,-7,nt,-13,1,-11,nt,nt,nt,nt,nt
COc1cc(-c2nc3n(c(=O)c2C#N)CCS3)cc(OC)c1OC,-4,0,5,2,-4,-4,nt,nt,nt,nt
Cc1nnc2c(N3CCN(CCO)CC3)nc3ccccc3n12,-4,13*,-5,3,-2,-3,-5,-1,-4,14*
SMILES,bovine MsrA act,VIM-2 inhibitor,PKA-R2B act,MsrA inhibitor,PKA-R1A activ,IMP-1 inh-1,IMP-1 inh-2,VIM-2 FRET inh,TEM-1 counter,VIM-2 confirm 2
CC(=O)C(Sc1nnnn1-c1ccc(O)cc1)c1ccccc1 (stereo unspecified),-2,-2,1,2,9,-3,nt,nt,nt,nt
CC(C)Oc1ccc(Cn2c(-c3ccco3)n[nH]c2=S)cc1,-7,16*,-3,0,-3,-6,-3,45*,-10,27*
C=C(C)Cc1c(C)c(C#N)c2nc3ccccc3n2c1NCCCN(C)C,-9,29*,nt,-1,nt,1,-3,0,-6,45*
Fc1cnc(N2CCOCC2)nc1N1CCOCC1,-4,-1,-1,-1,-5,-4,nt,nt,nt,nt
Cc1noc(C)c1CSCC(=O)OCc1nnc(-c2ccc([N+](=O)[O-])cc2)o1,-2,nt,-12,0,0,nt,nt,nt,nt,nt
CC(C)(C)c1ccc(-c2n[nH]c(=S)n2CCCN2CCOCC2)cc1,-3,13*,3,0,-5,-2,-4,33*,-8,22*
O=[N+]([O-])c1ccc(N2CCN(Cc3ccccc3)CC2)c2c1no[n+]2[O-],0,nt,5,0,2,nt,nt,nt,nt,nt
Cc1noc(C)c1Cn1c(C)c(C(=O)NCc2ccc3c(c2)OCCO3)sc1=O,0,nt,nt,1,nt,nt,nt,nt,nt,nt
CCOC(=O)c1cnc2c(Cl)c(Cl)ccc2c1N1CCN(C)CC1,6,15*,-1,0,-2,1,-3,1,-9,24*

# Screening data deposited in PubChem BioAssay by The Scripps Research Institute Molecular Screening Center.
